One experiment has as its system Aspergillus niger. Kind of experiment: Antifungal activity against Aspergillus niger IMI 31726 at 1 mg/ml by agar disk diffusion assay. In kind it is functional. The following applies: read-out: DIZ.
The next experiment has as its system Bacillus subtilis. The experiment is described as follows: Antibacterial activity against Bacillus subtilis NCTC 1040 at 1 mg/ml by agar disk diffusion assay. In kind it is functional. As to conditions: read-out: DIZ.
Another experiment concerns Escherichia coli. The experiment is described as follows: Antibacterial activity against Escherichia coli NCTC 10416 at 1 mg/ml by agar disk diffusion assay. In kind it is functional. As to conditions: read-out: DIZ.
The next experiment concerns Human alphaherpesvirus 1. Kind of experiment: Antiviral activity against HSV1 infected african green monkey Vero cells at 10^-2 dilution of 5 mg/ml by plaque formation assay. In kind it is functional. The method, boiled down:
(§1)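 Compound dilutions prepared from a 5 mg/mL DMSO stock, using the maximum non-toxic dilution for Vero cells over 3 days; 0.1 mL virus (10³) mixed with 0.1 mL compound for 1 h at room temperature; mixture inoculated onto washed Vero monolayers in 12-well plates and adsorbed at 37 °C; 2× MEM/agarose overlay applied; read-out % reduction in plaque count versus untreated virus control.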

Another experiment concerns Candida albicans. The experiment is described as follows: Antifungal activity against Candida albicans IMRU 3669 at 1 mg/ml by agar disk diffusion assay. In kind it is functional. The following applies: read-out: DIZ. The method, boiled down: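 Fungi maintained on Czapek's Dox agar; agar well diffusion with 1 cm wells and […] of each concentration (1, 2.5, 5 mg/mL) in DMF; inhibition zone diameter measured.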

The next experiment concerns Hepatovirus A. Kind of experiment: Antiviral activity against HAV infected african green monkey Vero cells at 10^-2 dilution of 5 mg/ml by plaque formation assay. In kind it is functional. The method, boiled down: as §1
For the next experiment, the system named is Coxsackievirus B4. The experiment is described as follows: Antiviral activity against Coxsackievirus B4 infected african green monkey Vero cells at 10^-2 dilution of 5 mg/ml by plaque formation assay. In kind it is functional. A digest of the protocol:
as §1

The next experiment concerns Staphylococcus aureus. The experiment is described as follows: Antibacterial activity against Staphylococcus aureus NCTC 7447 at 1 mg/ml by agar disk diffusion assay. The following applies: read-out: DIZ. In kind it is functional. (In general: In agar diffusion tests the substance spreads into inoculated agar from a disc or well.)
The test system of the next experiment is Salmonella typhi. Kind of experiment: Antibacterial activity against Salmonella typhi NCIMB 9331 at 1 mg/ml by agar disk diffusion assay. In kind it is functional, Salmonella enterica subsp. enterica serovar Typhi. The following applies: Salmonella enterica, read-out: DIZ.

Molecules are shown by their SMILES. Active and inactive are the calls of the source. The calls are words filed in the database; no cut-off is given here.

Consider one compound from ChEMBL document CHEMBL1155362, “Synthesis, characterization and derivatization of some novel types of mono- and bis-imidazolidineiminothiones and imidazolidineiminodithiones with antitumor, antiviral, antibacterial and antifungal activities--part I” (Eur J Med Chem, 2009).

Consider `O=C1C(=S)N(c2ccc(Br)cc2)C(=O)N1c1ccc2c(c1)Cc1ccccc1-2`, for which the zone of inhibition at 1000 µg/mL with Aspergillus niger turned out to be 13 mm; in the experiment on Bacillus subtilis, 14 mm; in the experiment on Escherichia coli, 11 mm; with Candida albicans, 13 mm; in the experiment on Staphylococcus aureus, 13 mm; in the experiment with Salmonella typhi, 12 mm. The same compound gave an Activity with Human alphaherpesvirus 1 of 40%. Also, the result in the experiment on Hepatovirus A and in the experiment on Coxsackievirus B4 was inactive.
